{"source": "ChEMBL document CHEMBL4196177", "about": "“Synthesis, Evaluation, and Structure-Activity Relationship Study of Lanosterol Derivatives To Reverse Mutant-Crystallin-Induced Protein Aggregation” (J Med Chem, 2018)", "key": {"[1]": {"system": "T1, Alpha-crystallin B chain (Homo sapiens), P02511 [R120G]", "T1 sequence (whole entry)": "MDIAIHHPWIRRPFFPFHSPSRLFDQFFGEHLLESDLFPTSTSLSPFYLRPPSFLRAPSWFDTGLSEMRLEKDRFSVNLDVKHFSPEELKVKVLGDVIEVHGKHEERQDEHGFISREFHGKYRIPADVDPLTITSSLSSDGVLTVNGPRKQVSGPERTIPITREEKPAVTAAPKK", "assay": "Inhibition of alpha-crystallin B R120G mutant (unknown origin)-induced cytotoxicity in human HLE-B3 cells assessed as increase in cell viability at 0.04 to 4 uM incubated for 12 hrs by CCK8 assay", "assay_type": "cell-based"}, "[2]": {"system": "T2, Gamma-crystallin C (Homo sapiens), P07315 [G129C]", "T2 sequence (whole entry)": "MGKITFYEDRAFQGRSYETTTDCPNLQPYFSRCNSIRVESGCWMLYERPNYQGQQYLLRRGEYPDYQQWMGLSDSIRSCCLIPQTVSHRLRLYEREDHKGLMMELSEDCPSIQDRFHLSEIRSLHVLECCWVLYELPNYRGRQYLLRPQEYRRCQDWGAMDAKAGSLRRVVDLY", "assay": "Inhibition of gamma-crystallin C G129C mutant (unknown origin)-induced cytotoxicity in human HeLa cells assessed as increase in cell viability at 0.04 to 4 uM incubated for 12 hrs by CCK8 assay", "assay_type": "cell-based"}, "[3]": {"system": "T3, Alpha-crystallin A chain (Homo sapiens), P02489 [Y118D]", "T3 sequence (whole entry)": "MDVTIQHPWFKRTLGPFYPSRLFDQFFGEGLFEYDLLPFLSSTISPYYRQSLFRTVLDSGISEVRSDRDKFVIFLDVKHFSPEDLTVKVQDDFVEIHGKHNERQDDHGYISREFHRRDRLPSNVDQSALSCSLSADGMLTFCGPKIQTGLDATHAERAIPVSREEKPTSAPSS", "assay": "Inhibition of alpha-crystallin A Y118D mutant (unknown origin)-induced cytotoxicity in human HeLa cells assessed as increase in cell viability at 0.04 to 4 uM incubated for 12 hrs by CCK8 assay", "assay_type": "cell-based"}, "HeLa": {"system": "HeLa", "assay": "Increase in cell viability of human HeLa cells transfected with peGFP-N1 at 0.04 to 4 uM incubated for 12 hrs by CCK8 assay", "assay_type": "functional, cell-based"}, "[4]": {"system": "T4, Gamma-crystallin D (Homo sapiens), P07320 [W43R]", "T4 sequence (whole entry)": "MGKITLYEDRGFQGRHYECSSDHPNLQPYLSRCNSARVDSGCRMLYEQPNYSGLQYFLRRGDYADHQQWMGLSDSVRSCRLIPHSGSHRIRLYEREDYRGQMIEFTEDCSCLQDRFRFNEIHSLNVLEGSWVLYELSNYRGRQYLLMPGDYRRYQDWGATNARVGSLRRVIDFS", "assay": "Inhibition of gamma-crystallin D W43R mutant (unknown origin)-induced cytotoxicity in human HLE-B3 cells assessed as increase in cell viability at 0.04 to 4 uM incubated for 12 hrs by CCK8 assay", "assay_type": "cell-based"}, "[5]": {"system": "T3, Alpha-crystallin A chain (Homo sapiens), P02489 [Y118D]", "assay": "Inhibition of alpha-crystallin A Y118D mutant (unknown origin)-induced cytotoxicity in human HLE-B3 cells assessed as increase in cell viability at 0.04 to 4 uM incubated for 12 hrs by CCK8 assay", "assay_type": "cell-based"}, "[6]": {"system": "T2, Gamma-crystallin C (Homo sapiens), P07315 [G129C]", "assay": "Inhibition of gamma-crystallin C G129C mutant (unknown origin)-induced cytotoxicity in human HLE-B3 cells assessed as increase in cell viability at 0.04 to 4 uM incubated for 12 hrs by CCK8 assay", "assay_type": "cell-based"}, "[7]": {"system": "T4, Gamma-crystallin D (Homo sapiens), P07320 [W43R]", "assay": "Inhibition of gamma-crystallin D W43R mutant (unknown origin)-induced cytotoxicity in human HeLa cells assessed as increase in cell viability at 0.04 to 4 uM incubated for 12 hrs by CCK8 assay", "assay_type": "cell-based"}, "Homo sapiens": {"species_on_record": "Homo sapiens", "assay": "Increase in cell viability of human HLE-B3 cells transfected with peGFP-N1 at 0.04 to 4 uM incubated for 12 hrs by CCK8 assay", "assay_type": "functional"}, "[8]": {"system": "T5, Beta-crystallin B2 (Homo sapiens), P43320 [V187E]", "T5 sequence (whole entry)": "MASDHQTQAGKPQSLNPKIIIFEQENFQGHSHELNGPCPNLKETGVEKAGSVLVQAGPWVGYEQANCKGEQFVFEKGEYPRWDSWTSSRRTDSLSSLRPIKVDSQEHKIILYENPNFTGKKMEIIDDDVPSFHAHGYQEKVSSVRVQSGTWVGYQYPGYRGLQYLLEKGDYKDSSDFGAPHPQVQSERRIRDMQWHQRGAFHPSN", "assay": "Inhibition of beta-crystallin B2 V187E mutant (unknown origin)-induced cytotoxicity in human HeLa cells assessed as increase in cell viability at 0.04 to 4 uM incubated for 12 hrs by CCK8 assay", "assay_type": "cell-based"}, "[9]": {"system": "T5, Beta-crystallin B2 (Homo sapiens), P43320 [V187E]", "assay": "Inhibition of beta-crystallin B2 V187E mutant (unknown origin)-induced cytotoxicity in human HLE-B3 cells assessed as increase in cell viability at 0.04 to 4 uM incubated for 12 hrs by CCK8 assay", "assay_type": "cell-based"}, "[10]": {"system": "T1, Alpha-crystallin B chain (Homo sapiens), P02511 [R120G]", "assay": "Inhibition of alpha-crystallin B R120G mutant (unknown origin)-induced cytotoxicity in human HeLa cells assessed as increase in cell viability at 0.04 to 4 uM incubated for 12 hrs by CCK8 assay", "assay_type": "cell-based"}, "[11]": {"system": "T1, Alpha-crystallin B chain (Homo sapiens), P02511 [R120G]", "assay": "Induction of redissolving of aggregated alpha-crystallin B R120G mutant (unknown origin) at 200 uM incubated for 24 hrs by transmission-electron-microscopy", "how_it_was_run": "(§1)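 Pre-formed amyloid-like fibrils of mutant crystallin proteins were treated with compounds in liposomes or with a liposome vehicle. Fibrillar structures were then examined by negative-stain transmission electron microscopy.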"}, "[12]": {"system": "T4, Gamma-crystallin D (Homo sapiens), P07320 [W43R]", "assay": "Induction of redissolving of aggregated gamma-crystallin D W43R mutant (unknown origin) at 200 uM incubated for 24 hrs by ThT-fluorescence based assay", "how_it_was_run": "(§2)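 Purified mutant crystallin proteins, pre-formed into amyloid-like fibrils, were treated with compounds delivered in liposomes, with a liposome-only vehicle control. Redissolution was read as thioflavin T (ThT) fluorescence, n = 3.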"}, "[13]": {"system": "T6, Beta-crystallin B2 (Homo sapiens), P43320 [R188H]", "T6 sequence (whole entry)": "T5 sequence (whole entry) with E187V, R188H", "assay": "Induction of redissolving of aggregated beta-crystallin B2 R188H mutant (unknown origin) at 200 uM incubated for 24 hrs by transmission-electron-microscopy", "how_it_was_run": "as §1"}, "[14]": {"system": "T2, Gamma-crystallin C (Homo sapiens), P07315 [G129C]", "assay": "Induction of redissolving of aggregated gamma-crystallin C G129C mutant (unknown origin) at 200 uM incubated for 24 hrs by ThT-fluorescence based assay", "how_it_was_run": "as §2"}, "[15]": {"system": "T7, Alpha-crystallin A chain (Homo sapiens), P02489 [R116C]", "T7 sequence (whole entry)": "T3 sequence (whole entry) with R116C, D118Y", "assay": "Induction of redissolving of aggregated alpha-crystallin A R116C mutant (unknown origin) at 200 uM incubated for 24 hrs by transmission-electron-microscopy", "how_it_was_run": "as §1"}}, "note": "Changes are numbered by the printed parent chain. Activity calls are given as the source filed them. The calls are words filed in the database; no cut-off is given here."}
{"compound": "C[C@H](CCCC(C)(C)O)[C@H]1CC[C@@]2(C)C3=C(CC[C@]12C)[C@@]1(C)C[C@@H](F)[C@H](O)C(C)(C)[C@@H]1CC3", "values": [{"measurement": "inhibition", "setting": "[1]", "result": "Active"}, {"measurement": "inhibition", "setting": "[2]", "result": "Active"}, {"measurement": "inhibition", "setting": "[3]", "result": "Active"}, {"measurement": "Activity", "setting": "HeLa", "result": "Active"}, {"measurement": "inhibition", "setting": "[4]", "result": "Active"}, {"measurement": "inhibition", "setting": "[5]", "result": "Active"}, {"measurement": "inhibition", "setting": "[6]", "result": "Active"}, {"measurement": "inhibition", "setting": "[7]", "result": "Active"}, {"measurement": "Activity", "setting": "Homo sapiens", "result": "Active"}, {"measurement": "inhibition", "setting": "[8]", "result": "Active"}, {"measurement": "inhibition", "setting": "[9]", "result": "Active"}, {"measurement": "inhibition", "setting": "[10]", "result": "Active"}]}
{"compound": "C[C@H](CCCC(C)(C)O)[C@H]1CC[C@@]2(C)C3=C(CC[C@]12C)[C@@]1(C)CCC(=O)C(C)(C)[C@@H]1CC3", "values": [{"measurement": "inhibition", "setting": "[1]", "result": "Active"}, {"measurement": "inhibition", "setting": "[2]", "result": "Active"}, {"measurement": "inhibition", "setting": "[3]", "result": "Active"}, {"measurement": "Activity", "setting": "HeLa", "result": "Active"}, {"measurement": "inhibition", "setting": "[4]", "result": "Active"}, {"measurement": "inhibition", "setting": "[5]", "result": "Active"}, {"measurement": "inhibition", "setting": "[6]", "result": "Active"}, {"measurement": "inhibition", "setting": "[7]", "result": "Active"}, {"measurement": "Activity", "setting": "Homo sapiens", "result": "Active"}, {"measurement": "inhibition", "setting": "[8]", "result": "Active"}, {"measurement": "inhibition", "setting": "[9]", "result": "Active"}, {"measurement": "inhibition", "setting": "[10]", "result": "Active"}]}
{"compound": "C[C@H](CCCC(C)(C)O)[C@H]1CC[C@@]2(C)C3=C(CC[C@]12C)[C@@]1(C)C[C@@H](F)[C@@H](O)C(C)(C)[C@@H]1CC3", "values": [{"measurement": "inhibition", "setting": "[1]", "result": "Active"}, {"measurement": "inhibition", "setting": "[2]", "result": "Active"}, {"measurement": "inhibition", "setting": "[3]", "result": "Active"}, {"measurement": "Activity", "setting": "HeLa", "result": "Active"}, {"measurement": "inhibition", "setting": "[4]", "result": "Active"}, {"measurement": "inhibition", "setting": "[5]", "result": "Active"}, {"measurement": "inhibition", "setting": "[6]", "result": "Active"}, {"measurement": "inhibition", "setting": "[7]", "result": "Active"}, {"measurement": "Activity", "setting": "Homo sapiens", "result": "Active"}, {"measurement": "inhibition", "setting": "[8]", "result": "Active"}, {"measurement": "inhibition", "setting": "[9]", "result": "Active"}, {"measurement": "inhibition", "setting": "[10]", "result": "Active"}]}
{"compound": "C[C@H](CCCC(C)(C)O)[C@H]1CC[C@@]2(C)C3=C(CC[C@]12C)[C@@]1(C)CC[C@H](O)C(C)(C)[C@@H]1CC3", "values": [{"measurement": "Activity", "setting": "[11]", "result": "Active"}, {"measurement": "inhibition", "setting": "[1]", "result": "Active"}, {"measurement": "Activity", "setting": "[12]", "result": "Active"}, {"measurement": "inhibition", "setting": "[2]", "result": "Active"}, {"measurement": "inhibition", "setting": "[3]", "result": "Active"}, {"measurement": "Activity", "setting": "HeLa", "result": "Active"}, {"measurement": "inhibition", "setting": "[4]", "result": "Active"}, {"measurement": "inhibition", "setting": "[5]", "result": "Active"}, {"measurement": "inhibition", "setting": "[6]", "result": "Active"}, {"measurement": "Activity", "setting": "[13]", "result": "Active"}, {"measurement": "inhibition", "setting": "[7]", "result": "Active"}, {"measurement": "Activity", "setting": "Homo sapiens", "result": "Active"}, {"measurement": "inhibition", "setting": "[8]", "result": "Active"}, {"measurement": "inhibition", "setting": "[9]", "result": "Active"}, {"measurement": "inhibition", "setting": "[10]", "result": "Active"}, {"measurement": "Activity", "setting": "[14]", "result": "Active"}, {"measurement": "Activity", "setting": "[15]", "result": "Active"}]}
{"compound": "C[C@H](CCCC(C)(C)O)[C@H]1CC[C@@]2(C)C3=CC[C@H]4C(C)(C)[C@@H](O)CC[C@]4(C)C3=CC[C@]12C", "values": [{"measurement": "inhibition", "setting": "[1]", "result": "Active"}, {"measurement": "inhibition", "setting": "[2]", "result": "Active"}, {"measurement": "inhibition", "setting": "[3]", "result": "Active"}, {"measurement": "Activity", "setting": "HeLa", "result": "Active"}, {"measurement": "inhibition", "setting": "[4]", "result": "Active"}, {"measurement": "inhibition", "setting": "[5]", "result": "Active"}, {"measurement": "inhibition", "setting": "[6]", "result": "Active"}, {"measurement": "inhibition", "setting": "[7]", "result": "Active"}, {"measurement": "Activity", "setting": "Homo sapiens", "result": "Active"}, {"measurement": "inhibition", "setting": "[8]", "result": "Active"}, {"measurement": "inhibition", "setting": "[9]", "result": "Active"}, {"measurement": "inhibition", "setting": "[10]", "result": "Active"}]}
{"compound": "C[C@H](CCCC(C)(C)O)[C@H]1CC[C@@]2(C)[C@@]34CC[C@H]5C(C)(C)/C(=N/O)CC[C@]5(C)[C@]3(CC[C@]12C)O4", "values": [{"measurement": "Activity", "setting": "[11]", "result": "inactive"}, {"measurement": "Activity", "setting": "[12]", "result": "inactive"}, {"measurement": "Activity", "setting": "[13]", "result": "inactive"}, {"measurement": "Activity", "setting": "[14]", "result": "inactive"}, {"measurement": "Activity", "setting": "[15]", "result": "inactive"}]}
